According to PubChem BioAssay:
Inconclusive results are not listed. Activity calls are given as the source filed them.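 Rule for the calls, unless noted: active = viability increase at or above a cutoff of the median across tested compounds plus 3 SD (cut at about 8.5% in these data, passing the limit was not always enough); inconclusive = some gains above the cutoff, reason not given; inactive = the rest.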

Tests used:
[1] = S. cerevisiae growth inhibition in permissive medium (OD615), pilot counter-assay for S. cerevisiae lifespan shortening project, permissive growth control (AID 705;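 active = growth inhibition above 25% in both replicates, a cutoff set 3 SD above the mean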); settings: OD615, 24 h, at 10 µM, active compounds read high
Outline: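 assay system = Saccharomyces cerevisiae strain carrying genetically modified DeaD replicative-lifespan system | medium = SC raffinose/galactose permissive medium | dosing = 10 µM single dose, 0.25% DMSO | schedule = 24 h compound exposure at 30 °C after 4 h pre-growth | measured by = OD at 615 nm | read-out basis = growth inhibition from lowered OD615 after 24 h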

[2] = S. cerevisiae growth inhibition in restrictive medium, OD615, pilot screen, restrictive growth control, yeast lifespan reduction project (AID 706;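 active = growth inhibition above a set limit, 3 SD over mean compound inhibition, in both replicates, cut at about 43% in these data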;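 note: modified DeaD lifespan yeast strain shifted to restrictive glucose medium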); settings: OD615, 48 h, at 10 µM, active compounds read high
Outline: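 Buffer or medium: CSMM-D glucose medium. Material: genetically modified Saccharomyces cerevisiae, DeaD replicative lifespan assay strain. Times: 48 h compound exposure at 30 °C. Measured by: optical density at 615 nm.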

[3] = doxorubicin toxicity protection in MRP-1 cells – H69AR cells, CellTiter-Glo, duplicate, MRP-1 activator project, pilot screen (AID 807); settings: H69AR viability with doxorubicin, CellTiter-Glo luminescence; at 10 µM; active compounds read high;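 note: compound pretreatment 18-22 h then 72 h combined with doxorubicin; 0% = doxorubicin alone and 100% = vehicle without doxorubicin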
[4] = viability of HCT116 without oncogenic beta-catenin – human colon tumor cells, pilot screen (AID 823;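 active = cell viability at or below a set limit in both duplicate runs, the limit being the all-compound median minus 4 SD, cut at about 23% in these data, passing the limit was not always enough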;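 note: 0% = wells killed by 20 µM Hyamine and 100% = untreated DMSO cell wells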); settings: HCT116 beta-catenin knockout viability, CellTiter-Glo, 60 h; at 10 µM; active compounds read low
[5] = viability of PTEN-null HCT116 cells – cell-based, HCT116 clonal line, CellTiter-Glo, pilot screen (AID 824;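 active = viability at or below 27.92% in each of two runs, the all-compound median minus 4 SD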;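 note: 0% = 20 µM Hyamine control and 100% = vehicle cell control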); settings: HCT116 PTEN-deleted viability, 60 h, at 10 µM, active compounds read low
[6] = RAM pathway blockade in budding yeast – dse1pr::URA3 reporter, 5-FOA selection, pilot screen (AID 869;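 active = inhibition over a set limit, the all-compound mean plus 3 SD, in both replicate runs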;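 note: 0% = DMSO wells with no growth and 100% = 10 µM 1-NA-PP1 with full growth; RAM network block rescues cells from 5-FOA so hits raise OD615 growth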); settings: S. cerevisiae dse1pr::URA3 5-FOA growth, OD615, 2 d; at 10 µM; active compounds read high; strain carries analog-sensitive mutant Cbk1 kinase
[7] = RAM signaling pathway blockade in yeast – S. cerevisiae, Pdr1DBD-CYC8 efflux-inhibited sensitized strain, primary screen (AID 1298;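 active = RAM network inhibition above 8.4% in each of two replicates, 3 SD over the compound average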;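 note: 0% = DMSO untreated cells without growth and 100% = 10 µM 1-NA-PP1 full growth; higher means more yeast growth rescued from 5-FOA killing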); settings: S. cerevisiae cbk1-as DSE1-URA3 strain, 5-FOA growth OD615, 2 d; at 50 µM; active compounds read high

CN(C(=O)c1ccc2c(c1)OCO2)C1(C(=O)NC2CCCCC2)CCCCC1
inactive: growth inhibition [1] -8.36% | growth inhibition [2] 0.39% | viability increase [3] -1.06% | viability [4] 90.6% | viability [5] 83.6% | inhibition [6] 1.91% | RAM network inhibition [7] 0.21%

Cc1cc(N2CCN(C3CCCCC3)CC2)n2nc(C)nc2n1
inactive: growth inhibition [1] 5.17% | growth inhibition [2] 4.13% | viability increase [3] -2.07% | viability [4] 93.5% | viability [5] 96.2% | inhibition [6] 2.16% | RAM network inhibition [7] 5.03%

CC1(C)CC(=O)C2=C(C1)OC(N)=C(C#N)C2c1ccc(OC(=O)N2CCOCC2)cc1 (stereo not given)
inactive: growth inhibition [1] -8.71% | growth inhibition [2] -10.3% | viability increase [3] -1.1% | viability [4] 100% | viability [5] 105% | inhibition [6] 1.12% | RAM network inhibition [7] 0.1%

Cc1cc(/C=N/n2cnnc2)c(C)n1-c1ccc(C(=O)O)cc1
inactive: growth inhibition [1] 5.52% | growth inhibition [2] -2.69% | viability increase [3] 1.76% | viability [4] 102% | viability [5] 99% | inhibition [6] 0.98% | RAM network inhibition [7] 2.56%

Cc1sc2nc(CSc3nnc(Cc4cccs4)n3C3CCCCC3)[nH]c(=O)c2c1C
inactive: growth inhibition [1] 10.9% | growth inhibition [2] 27.6% | viability increase [3] 3.27% | viability [4] 92.8% | viability [5] 90% | inhibition [6] 3.25% | RAM network inhibition [7] 4.25%

Cc1cc2cc(CNC(=O)c3ccco3)ccc2n1C
inactive: growth inhibition [1] -7.55% | growth inhibition [2] -15.6% | viability increase [3] -4.26% | viability [4] 106% | viability [5] 94.4% | inhibition [6] 1.89% | RAM network inhibition [7] 6.42%

CCOC(=O)C1CCN(C(c2cccc(OC)c2)c2sc3nc(C)nn3c2O)CC1 (stereo not given)
inactive: growth inhibition [1] -2.67% | growth inhibition [2] -6.39% | viability increase [3] -1.96% | viability [4] 94.2% | viability [5] 95.9% | inhibition [6] 0.11% | RAM network inhibition [7] -0.51%

CCOC(=O)N1CCN(c2nc(C)cc(C(F)(F)F)n2)CC1
inactive: growth inhibition [1] 1.86% | growth inhibition [2] -23.3% | viability increase [3] 2.84% | viability [4] 102% | viability [5] 96.5% | inhibition [6] 2.92% | RAM network inhibition [7] 2.23%

CC1Cc2nc(SCC(=O)Nc3ccc4c(c3)OCO4)n(CCc3ccccc3)c(=O)c2S1 (stereo not given)
inactive: growth inhibition [1] -14% | growth inhibition [2] -23.8% | viability increase [3] -2.89% | viability [4] 94.4% | viability [5] 87.1% | inhibition [6] 2.35% | RAM network inhibition [7] 7.17%

Cc1ccc(-n2nnc3c(=O)n(CC(=O)OCc4ccccc4)cnc32)cc1
inactive: growth inhibition [1] -3.74% | growth inhibition [2] -5.4% | viability increase [3] -2.06% | viability [4] 92.6% | viability [5] 91.1% | inhibition [6] 2.02% | RAM network inhibition [7] 6.18%

CCOC(=O)Cn1c(=O)oc2cc(S(=O)(=O)NCc3ccccn3)ccc21
inactive: growth inhibition [1] -14% | growth inhibition [2] -21.4% | viability increase [3] -1.25% | viability [4] 105% | viability [5] 95.1% | inhibition [6] 1.79% | RAM network inhibition [7] 3.14%

O=C(CSc1nnnn1-c1ccccc1)CSc1nnnn1-c1ccccc1
inactive: growth inhibition [1] -7.66% | growth inhibition [2] 1.63% | viability increase [3] -5.63% | viability [4] 92.6% | viability [5] 90.1% | inhibition [6] 2.98% | RAM network inhibition [7] 7.19%

CCCCN(C)C(=O)C(Cc1ccccc1)NS(=O)(=O)c1ccc2c(c1)CCC(=O)N2 (stereo not given)
inactive: growth inhibition [1] -18.6% | growth inhibition [2] -11.7% | viability increase [3] -2.47% | viability [4] 89.5% | viability [5] 90.2% | inhibition [6] 1.44% | RAM network inhibition [7] 6.27%

CC(=O)Oc1ccc(C(=O)Nc2nnc(C)s2)cc1
inactive: growth inhibition [1] -10.4% | growth inhibition [2] -4.59% | viability increase [3] -2.2% | viability [4] 100% | viability [5] 104% | inhibition [6] 2.9% | RAM network inhibition [7] -0.78%

CCCOC(=O)c1ccc(NC(=O)c2ccoc2C)cc1
inactive: growth inhibition [1] -3.79% | growth inhibition [2] 1.33% | viability increase [3] 0.94% | viability [4] 75.5% | viability [5] 78% | inhibition [6] 2.72% | RAM network inhibition [7] 4.37%

Cc1cccc(NC(=O)c2ccc(S(=O)(=O)N(C)C)cc2)c1
inactive: growth inhibition [1] -8.26% | growth inhibition [2] -8.44% | viability increase [3] -3.61% | viability [4] 106% | viability [5] 100% | inhibition [6] 2.24% | RAM network inhibition [7] 1.69%

CC(C)n1c(SCc2ccccc2F)nc2c1c(=O)n(C)c(=O)n2C
inactive: growth inhibition [1] -11.3% | growth inhibition [2] -1.82% | viability increase [3] -1.77% | viability [4] 82.7% | viability [5] 76.5% | inhibition [6] 1.15% | RAM network inhibition [7] 5.87%

CCn1cc(CNC(=O)c2cc(Cl)ccc2OC)c(C)n1
inactive: growth inhibition [1] -4.3% | growth inhibition [2] -0.555% | viability increase [3] -0.95% | viability [4] 91% | viability [5] 92.2% | inhibition [6] -0.445% | RAM network inhibition [7] 3.38%

CN1CCN(C(=O)c2ccccc2NC(=O)Cc2ccccc2)CC1
inactive: growth inhibition [1] -12.3% | growth inhibition [2] 1.69% | viability increase [3] -1.06% | viability [4] 98.4% | viability [5] 103% | inhibition [6] 1.83% | RAM network inhibition [7] 1.81%

CC1=C(C(=O)OC2CCCCC2)C(c2ccco2)C2=C(CC(C)(C)CC2=O)N1 (stereo not given)
inactive: growth inhibition [1] -8.2% | growth inhibition [2] -8.91% | viability increase [3] -7.87% | viability [4] 64.8% | viability [5] 62.7% | inhibition [6] 0.115% | RAM network inhibition [7] 2.03%

Cc1nc2ccc(NC(=O)c3ccc(Cl)s3)cc2s1
inactive: growth inhibition [1] -7.99% | growth inhibition [2] -7.74% | viability increase [3] -3.83% | viability [4] 106% | viability [5] 97.1% | inhibition [6] 1.84% | RAM network inhibition [7] 4.46%

CCOC(=O)C1CCN(S(=O)(=O)c2cc(Br)cc3c2N(C(C)=O)C(C)C3)CC1 (stereo not given)
inactive: growth inhibition [1] -11.1% | growth inhibition [2] -29% | viability increase [3] 0.29% | viability [4] 93.4% | viability [5] 93.2% | inhibition [6] 1.19% | RAM network inhibition [7] 11.2%

CCOC(=O)Nc1ccc2ncn(C)c(=O)c2c1
inactive: growth inhibition [1] -16.6% | growth inhibition [2] -8.55% | viability increase [3] -5.77% | viability [4] 101% | viability [5] 94.8% | inhibition [6] -0.055% | RAM network inhibition [7] 1.08%

Cn1c(=O)[nH]c(=O)c2[nH]c(CN3CCN(Cc4ccccc4)CC3)nc21
inactive: growth inhibition [1] -9.19% | growth inhibition [2] -10% | viability increase [3] -0.77% | viability [4] 104% | viability [5] 99.5% | inhibition [6] 0.395% | RAM network inhibition [7] 1.09%

CC1CCN(C(=O)CSc2nnc(Cn3c(=O)sc4ccccc43)n2C)CC1
inactive: growth inhibition [1] -3.65% | growth inhibition [2] -5% | viability increase [3] -0.3% | viability [4] 121% | viability [5] 112% | inhibition [6] 0.075% | RAM network inhibition [7] 3.13%

CCCN1CCN(CCCNC(=O)Cn2cc3c(n2)CCCC3)CC1
inactive: growth inhibition [1] -3.77% | growth inhibition [2] -2.67% | viability increase [3] -0.96% | viability [4] 101% | viability [5] 91% | inhibition [6] 0.27% | RAM network inhibition [7] 3.05%

COc1ccc(OC)c(CNC(=O)CCc2nc(-c3cccs3)no2)c1
inactive: growth inhibition [1] 2.87% | growth inhibition [2] 11.3% | viability increase [3] -2.92% | viability [4] 98% | viability [5] 93.4% | inhibition [6] 1.71% | RAM network inhibition [7] 2.56%

Cc1cc(=S)n(-c2ccccc2)n1C
inactive: growth inhibition [1] 1.78% | growth inhibition [2] 7.75% | viability increase [3] -0.34% | viability [4] 102% | viability [5] 95.4% | inhibition [6] 1.21% | RAM network inhibition [7] 0.45%

COc1ccc(N(CC(=O)Nc2ccc3c(c2)OCO3)S(=O)(=O)c2ccccc2)c(OC)c1
inactive: growth inhibition [1] -7.79% | growth inhibition [2] -13.1% | viability increase [3] -2.07% | viability [4] 71.8% | viability [5] 75.6% | inhibition [6] 2.93% | RAM network inhibition [7] 9.79%

O=C(Cn1cc2c(n1)CCCC2)NC1CCN(Cc2ccccc2)CC1
inactive: growth inhibition [1] 2.67% | growth inhibition [2] 5.09% | viability increase [3] -1.67% | viability [4] 87% | viability [5] 87% | inhibition [6] 0.965% | RAM network inhibition [7] -0.16%

O=S(=O)(NC1=NCCCCC1)c1cccs1
inactive: growth inhibition [1] -0.86% | growth inhibition [2] -16.7% | viability increase [3] -0.2% | viability [4] 100% | viability [5] 98.2% | inhibition [6] 0.765% | RAM network inhibition [7] 5.54%

Cc1ccc(OCc2nc(-c3ccccn3)no2)c(Br)c1
inactive: growth inhibition [1] 1.26% | growth inhibition [2] 4.31% | viability increase [3] 1.13% | viability [4] 86.7% | viability [5] 84.9% | inhibition [6] -0.35% | RAM network inhibition [7] 1.62%

CCOC(=O)Cc1c(C)nc2c(-c3ccccc3)c[nH]n2c1=O
inactive: growth inhibition [1] -9.38% | growth inhibition [2] -14.3% | viability increase [3] -5.95% | viability [4] 76.8% | viability [5] 76.5% | inhibition [6] 1.96% | RAM network inhibition [7] 10.5%

Cn1c(=O)c2c(nc(CN3CCN(Cc4ccccc4)CC3)n2Cc2ccc(Cl)cc2)n(C)c1=O
active: viability [4] 8.81% | viability [5] 10.3%
inactive: growth inhibition [1] -2.47% | growth inhibition [2] -13.5% | viability increase [3] -6.52% | inhibition [6] 1.27% | RAM network inhibition [7] 2.33%

CCCCN(C)CCNC(=O)Cn1ncc2c(=O)oc3ccc(C)cc3c21
inactive: growth inhibition [1] -3.19% | growth inhibition [2] 0.355% | viability increase [3] -2.9% | viability [4] 95.1% | viability [5] 94.2% | inhibition [6] 0.93% | RAM network inhibition [7] 3.72%
